Data as given in ChEMBL document CHEMBL4513216, “Probing the Open Global Health Chemical Diversity Library for Multistage-Active Starting Points for Next-Generation Antimalarials” (ACS Infect Dis, 2020).

assay: Toxicity liver stage against HepG2, at 10uM; type: cell-based; set-up: test concentration 10 uM, cell line HepG2-A16-CD81EGFP; settings: human, HepG2-A16-CD81EGFP cells; read-out: INHIBITION
In short: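 Uninfected HepG2-A16-CD81EGFP cells, 3 × 10^3 per well, 1536-well, plated on prespotted compound at 10 μM final, parasite-free screening media added to match infected plates; puromycin 10 μM positive, DMSO 0.5% negative; run in parallel with 48 h PbLuc assay at 37 °C, 5% CO2; viability by CellTiter-Glo luminescence, normalized to controls.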

First: Cc1cnc(N2CCC3(CC2)CC3CNC(=O)C2CCC2)nc1 (centres undefined)
Second: Cc1ccc(CN2CCN(C(=O)C3CCC3)[C@@H]3CS(=O)(=O)C[C@@H]32)cc1C
The cytotoxicity at 10 µM of the first is higher: 38% for the first, 2.09% for the second.

Compared with `NC(=O)Cn1c(CO)cnc1SCC(=O)NCc1ccccc1`, `O=C(CN1C=Nc2ccccc2S1(=O)=O)NCCCc1ccccc1` is lower in cytotoxicity at 10 µM: 0.252% for the first, -3.54% for the second.

Going from `O=C(NC1CCCC1)C1Cc2nc(-c3ccsc3)sc2N1CC1CC1` (centres undefined) to `O=C(c1ccc(-c2ccsc2)nc1)N1CCCN(C2CCCCC2)CC1`, the cytotoxicity at 10 µM falls from 16.6% to 6.67%.

First: CCC1(CO)CCCN(Cc2nccn2Cc2ccccc2)C1 (centres undefined)
Second: c1ccc(N2CC3(CCN(Cc4cccnc4)C3)C2)nc1
The cytotoxicity at 10 µM of the first is lower: -7.35% for the first, 1.11% for the second.

Compared with `CCc1nnc(CNC2CCN(c3ncnc4c(C)csc34)CC2)s1`, `Cc1cc(NCCO)nc(N2CCC(Cc3ccccc3)CC2)c1C#N` is lower in cytotoxicity at 10 µM: 10.5% for the first, 4.35% for the second.

Compared with `CC(NC(=O)C1=NN(C)C(=O)CC1)c1cccc(Cl)c1` (centres undefined), `Cc1cccc(C(=O)NC(CN2CCCC2=O)c2ccccc2)n1` (centres undefined) is lower in cytotoxicity at 10 µM: -2.45% for the first, -9.16% for the second.

First: O=C(Nc1nncs1)N(Cc1cccc(F)c1)C1CC1
Second: NC(=O)C1CCN(Cc2cccc(NC(=O)c3ccsc3)c2)CC1
The cytotoxicity at 10 µM of the first is higher: 47.6% for the first, 18.7% for the second.

Compared with `c1nc(N2CCCCC2Cn2cncn2)c2sccc2n1` (centres undefined), `Cn1cnnc1C1CCCN(C(=O)c2cnc3ccccc3n2)C1` (centres undefined) is lower in cytotoxicity at 10 µM: 9.43% for the first, 0.577% for the second.

Compared with `Cn1cc2c(n1)C(CNC(=O)Cc1ccsc1)OCC2` (centres undefined), `Cc1ccc(OCc2nc(CNCC3CN(C)CCO3)cs2)cc1` (centres undefined) is lower in cytotoxicity at 10 µM: 0.175% for the first, -23.5% for the second.

First: O=c1c(Cc2ccc(Cl)cc2Cl)c(O)ccn1CC1CC1
Second: O=C(Cn1ccc2c(Cl)cccc21)N1CCCC1
The cytotoxicity at 10 µM of the first is higher: 13.6% for the first, 0.583% for the second.

Going from `COCCN(Cc1cccs1)C(=O)C1CCCN(C(N)=O)C1` (centres undefined) to `CS(=O)(=O)NC1CCCN(C(=O)NCc2cccnc2)C1` (centres undefined), the cytotoxicity at 10 µM falls from 6.4% to 1.59%.

Compared with `CN(C)C(=O)c1ccc(NCCNc2ccc3ccccc3n2)nc1`, `CN(C)c1cccc(CNC(=O)Nc2ccc3[nH]nnc3c2)n1` is lower in cytotoxicity at 10 µM: 4.63% for the first, 3.15% for the second.

First: O=C(Nc1cnn(Cc2ccc(Cl)cc2)c1)N[C@@H]1C=C[C@H](CO)C1
Second: Nc1cc(CCC2CN(Cc3cccc(C(=O)O)c3)CCO2)ccn1 (centres undefined)
The cytotoxicity at 10 µM of the first is lower: -2.96% for the first, -1.17% for the second.

Going from `Nc1nnc(CCCn2nnc(-c3ccccc3F)n2)s1` to `CCNc1nc2c(s1)C(=O)CN(C(=O)NCCc1ccccc1)C2`, the cytotoxicity at 10 µM rises from -1.67% to 3.3%.

Compared with `Cc1nc(C)n(CC2CN(Cc3cccnc3)Cc3nccn3C2)n1` (centres undefined), `c1cncc(CN2CCn3cc(Cn4cccn4)nc3C2)c1` is higher in cytotoxicity at 10 µM: -141% for the first, 4.93% for the second.

Going from `CSc1ncn(-c2nc(N(C)C)nc(N(C)C)n2)n1` to `Cc1nnc(NC(=O)NCc2ccnc(N(C)C)c2)s1`, the cytotoxicity at 10 µM falls from -3.54% to -10.2%.

Compared with `COc1cccc(C(C)Nc2ncnc3c2NC(=O)CN3)c1` (centres undefined), `COc1cccc(CNc2cnn(C)c(=O)c2Cl)c1` is lower in cytotoxicity at 10 µM: 9.76% for the first, -8.78% for the second.

First: CN(C)C(=O)c1ccc(CNC(=O)NCCN(C)C2CCCC2)cc1
Second: Cc1ccc(C(=O)CC(SC2CCCCC2)C(=O)O)cc1 (centres undefined)
The cytotoxicity at 10 µM of the first is lower: -5.58% for the first, 7.53% for the second.

Going from `N#Cc1ccnc(N2CCN(CC(O)c3cccc(F)c3)CC2)c1` (centres undefined) to `O=C1CC2(CCSC2)C(=O)N1Cc1coc(-c2cccc(F)c2)n1` (centres undefined), the cytotoxicity at 10 µM falls from 3.15% to -0.237%.

Compared with `Cn1cc(Br)cc1C(=O)NC1(C#N)CC1`, `CCOc1ccc(C#N)cc1NCC(=O)NC1(C#N)CCCC1` is lower in cytotoxicity at 10 µM: 21.8% for the first, -30.8% for the second.

Compared with `CC(C)Cc1nc(CN2CCC(N3CCN(C)C3=O)CC2)no1`, `Cc1ncc(CNC(=O)CCc2c(C)noc2C)c(C2CCCN2C)n1` (centres undefined) is lower in cytotoxicity at 10 µM: 14% for the first, -8.86% for the second.

First: O=C(NC1CCC1)[C@H]1CCS(=O)(=O)[C@@H]2CN(CCc3ccccc3)C[C@H]12
Second: O=C(COCC1CC1)NCC(c1ccccc1)N1CCc2sccc2C1 (centres undefined)
The cytotoxicity at 10 µM of the first is lower: -3.06% for the first, 16.6% for the second.

Going from `CC(NC(=O)Nc1nncs1)C(=O)NC1CCCC1` (centres undefined) to `CCOc1cc(CNC(=O)CNC(=O)CC2CCCCC2)ccn1`, the cytotoxicity at 10 µM rises from -5.36% to 6.81%.

Compared with `O=C(c1ccncc1)N1CC[C@@H]2[C@@H](CC1)OCCN2c1cccnc1`, `O=C(CN1CCOC(Cn2cccn2)C1)Nc1cccnc1` (centres undefined) is higher in cytotoxicity at 10 µM: 8.25% for the first, 10.7% for the second.

First: CCc1noc(C(C)N(C)CC(=O)Nc2ccc(Br)cc2C)n1 (centres undefined)
Second: Cc1noc(C)c1C(=O)NCC(O)c1ccc(F)cc1F (centres undefined)
The cytotoxicity at 10 µM of the first is higher: 19.6% for the first, -3.56% for the second.

First: Cc1cn2c(CN(C)C(=O)c3ncoc3C)c(C)nc2s1
Second: Cc1noc(C)c1CNC(=O)Nc1ccc(N2CCOC(C)C2)cc1 (centres undefined)
The cytotoxicity at 10 µM of the first is lower: -3.28% for the first, -2.35% for the second.

Compared with `CCC(CC)C(=O)NS(=O)(=O)c1ccc(C#N)cc1C(F)(F)F`, `CCC(CO)N(Cc1ccsc1)Cc1ccccc1C#N` (centres undefined) is higher in cytotoxicity at 10 µM: -15.9% for the first, 9.64% for the second.

Compared with `CC(C)N1C(=O)C2(CCN(C)CC2)c2cc(F)ccc21`, `CCN1CCN(S(=O)(=O)c2cn(C(C)C)cn2)c2ccccc21` is higher in cytotoxicity at 10 µM: -110% for the first, -4.3% for the second.

Compared with `COCC(C)NS(=O)(=O)c1ccc(Br)cn1` (centres undefined), `COCCCNS(=O)(=O)c1cc(Br)sc1C` is higher in cytotoxicity at 10 µM: -6.74% for the first, -6.14% for the second.

First: O=C1CC(N(C(=O)c2ccc(-n3cccc3)cc2)C2CC2)C(=O)N1 (centres undefined)
Second: Cc1ccc(-n2cc3[nH]c(=O)[nH]n3c2=O)cc1
The cytotoxicity at 10 µM of the first is lower: -1.67% for the first, 1.22% for the second.

First: CC(=O)NCC(=O)N1CCOC2(CCCN(c3ccc(C)nn3)C2)C1 (centres undefined)
Second: COCCN1CCN(C)C2(CCN(C(=O)c3ccnnc3)CC2)C1=O
The cytotoxicity at 10 µM of the first is lower: 0.876% for the first, 11.6% for the second.

First: CCN(Cc1cc(Cl)ccc1OC)Cc1cc(C)nn1C
Second: COc1ccc(Cl)cc1CCNC(=O)NCc1cnn(C)c1C
The cytotoxicity at 10 µM of the first is higher: 6.62% for the first, 3.87% for the second.

First: O=C(NC1CC1)N1CCCC2(CCCCN2)C1 (centres undefined)
Second: O=C(COC[C@]12COC[C@H]1CN(C1CCC1)C2)N1CCCC1
The cytotoxicity at 10 µM of the first is higher: 8.77% for the first, -102% for the second.

Going from `CNC(=O)c1cn2cc(-c3ccccc3Cl)n(CC=C(C)C)c(=O)c2n1` to `COC(=O)COn1c(SC(C)C)nc2ccccc2c1=O`, the cytotoxicity at 10 µM rises from -7.05% to -6.17%.

Compared with `COC(=O)NCCCC(=O)NC1(c2cccc(Cl)c2)CC1`, `COc1ccc2c(c1)CCCC2CC(=O)NCC(C)(C)C(=O)O` (centres undefined) is higher in cytotoxicity at 10 µM: -2.56% for the first, -1.2% for the second.

Compared with `c1cc(CN2C[C@@H]3OCCN(CCN4CCCC4)[C@@H]3C2)co1`, `CCCS(=O)(=O)N1CCCN(CCCOC)CC1` is higher in cytotoxicity at 10 µM: 6.13% for the first, 7.53% for the second.

First: COc1cc(CN(CCCN(C)C)Cc2ccccn2)cc2c1OCO2
Second: CCn1ncc2c1CCCC2NCc1ccc(OC)cc1OC (centres undefined)
The cytotoxicity at 10 µM of the first is higher: 1.44% for the first, -2.06% for the second.

Going from `Cc1cccc(NC(=O)C2CC(=O)n3cnnc3S2)c1` (centres undefined) to `Cc1cccc(C)c1Oc1ncccc1CNC(=O)C1(C)CCCNC1` (centres undefined), the cytotoxicity at 10 µM falls from 2.37% to 0.687%.

Going from `CCn1nc(C)c(CCn2ccnc2-c2cc3n(n2)CCCNC3)c1C` to `CCOc1ccc(NCc2cnc(N3CCN(C)CC3)nc2)cn1`, the cytotoxicity at 10 µM rises from -2.1% to -0.512%.

Compared with `O=C1CCC2(CCCN(C(=O)c3ccccn3)CC2)N1` (centres undefined), `O=C(C1CCCC1)N1CCCC(c2nc(O)cc(-c3ccncc3)n2)C1` (centres undefined) is lower in cytotoxicity at 10 µM: -2.51% for the first, -16.9% for the second.

First: CN(C)CC1(O)CCN(C(=O)c2cnc(-c3cccnc3)nc2)C1 (centres undefined)
Second: Cc1cccc(CNC(Cc2ccsc2)c2nccs2)n1 (centres undefined)
The cytotoxicity at 10 µM of the first is higher: 5.75% for the first, 2.83% for the second.

Compared with `Cc1ccoc1CNCc1nnc2n1CCCC2C(F)(F)F` (centres undefined), `CC(C)(C)NC(=O)c1cnc2n1CCCC2` is lower in cytotoxicity at 10 µM: 13.9% for the first, -3.32% for the second.
